# Compounds with a hit are over-represented: about 0.79% of the library has one in this group of screens.
# mIAP block: mouse IAP inhibition. AID 2806. inhibition, % at 10 µM. 0.2% of 330,000 active. purified mouse IAP, CDP-Star luminescence, 30 min;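 active means inhibition of at least 40% at 10 µM in the primary screen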
# hIAP act: increases human intestinal alkaline phosphatase activity; purified human IAP, CDP-Star luminescence, 30 min; stronger effect = higher value; 1 = vehicle-only enzyme, 0 = enzyme-free background; P09923; activation factor at 10 µM; 0.16% of 330,000 active;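 active means activation factor of the enzyme at least 2-fold when tested at 20 µM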
# Target sequence (P09923 whole entry, looked up): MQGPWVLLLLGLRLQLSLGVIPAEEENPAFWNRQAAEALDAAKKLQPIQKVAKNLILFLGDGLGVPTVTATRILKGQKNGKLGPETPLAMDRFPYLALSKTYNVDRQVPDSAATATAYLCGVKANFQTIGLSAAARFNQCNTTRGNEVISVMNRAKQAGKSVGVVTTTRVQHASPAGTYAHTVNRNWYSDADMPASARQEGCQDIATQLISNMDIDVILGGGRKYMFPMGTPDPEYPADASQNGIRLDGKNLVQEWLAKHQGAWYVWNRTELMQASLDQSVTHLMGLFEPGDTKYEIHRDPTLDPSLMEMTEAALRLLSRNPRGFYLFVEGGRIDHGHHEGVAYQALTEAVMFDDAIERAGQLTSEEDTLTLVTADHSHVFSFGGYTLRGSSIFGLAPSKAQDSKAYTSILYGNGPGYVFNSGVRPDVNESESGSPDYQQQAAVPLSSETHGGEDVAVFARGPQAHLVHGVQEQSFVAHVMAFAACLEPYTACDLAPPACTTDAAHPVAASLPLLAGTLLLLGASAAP
# bIAP inh: intestinal alkaline phosphatase (bovine) inhibition. purified bovine IAP, CDP-star luminescence, 30 min. inhibition, % at 20 µM. 190,000 tested, under 10 active. AID 1019;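 active means over 50% inhibition of intestinal alkaline phosphatase at 20 µM in the single-dose screen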
#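 System: Purified bovine intestinal alkaline phosphatase (IAP) enzyme | Input: IAP diluted 1/65,000,000 in the well | Also added: CDP-star chemiluminescent phosphatase substrate, 30 µM final | Dosing: 20 µM single dose | Times: Enzyme reaction for 30 min at room temperature | Detection: Luminescence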
# hIAP block: human IAP inhibition. P09923. purified IAP, CDP-Star luminescence, 30 min. inhibition, % at 10 µM. 0.12% of 330,000 active. AID 2544;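 active means inhibition reaching a set limit with compound at 10 µM in the primary screen, cut at about 35% in these data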
# mIAP act: mouse IAP activation; 0.24% of 330,000 active; activation factor at 10 µM; muIAP, CDP-Star luminescence, 30 min; stronger effect = higher value; 1 = vehicle-only enzyme signal, 0 = enzyme-free wells; AID 2805;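 active means activation factor of at least 2 at 20 µM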
#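 Assay system: mouse IAP enzyme; Reagent: CDP-Star chemiluminescent phosphatase substrate; Compound: DMSO-dissolved test compounds; Incubation: 30 min, room temperature; Technique: luminescence from enzymatic CDP-Star hydrolysis; Controls: DMSO-only wells and no-enzyme negative control.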
# bIAP act: intestinal alkaline phosphatase (bovine) activation. purified bovine IAP, CDP-star luminescence, 30 min; stronger effect = higher value; fold of DMSO-control signal, blank-subtracted. activation factor at 20 µM. 0.17% of 200,000 active. AID 1016;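 active means activation factor of 2 or more at 20 µM, a signal rise over negative controls twice the positive control's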
# hIAP act conf: human IAP activation confirmation; shares compounds with hIAP act; purified IAP, CDP-Star luminescence, 30 min; stronger effect = lower value; 10% of 880 active; activation (%Activity, negative = activation), % at 8.3 µM;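 active means at least twofold enzyme activation in any of six single-dose repeats, which the averaged readout prints as negative percent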
# Numbers stand for hits; 0 = inactive; - = not tested or not shown.
SMILES,mIAP block,hIAP act,bIAP inh,hIAP block,mIAP act,bIAP act,hIAP act conf
CC1=Nc2ccccc2N=C(NC(=O)CSC(=S)N2CCN(C)CC2)C1c1ccccc1 (configuration not stated),0,2.4,-,0,0,-,0
O=C(NCCS(=O)(=O)N1CCN(c2cccc(Cl)c2)CC1)c1ccc2c(c1)OCO2,0,0,-,0,0,-,-
Cc1ccc(S(=O)(=O)Nc2nc3ccccc3nc2NCc2ccco2)cc1,0,2.1,0,0,0,0,0
Cc1ccc(NC(=S)NCCSc2ccc(Cl)cc2)cc1,0,2.3,0,0,2.3,0,0
O=C(/C=C/c1ccco1)NCc1ccc(F)cc1,0,0,0,0,0,0,-
Cc1cc2cc3c(cc2nc1SCC(=O)Nc1nc(C)c(C)s1)OCO3,0,2.2,0,0,0,0,0
C[C@H](CO)N1C[C@H](C)[C@@H](CN(C)S(=O)(=O)c2ccccc2)Oc2ccc(NC(=O)C3CCCCC3)cc2C1=O,0,0,-,0,0,-,-
CCOC(=O)c1c(NC(=O)Cn2cc([N+](=O)[O-])cn2)sc2c1CCC2,0,0,0,36,0,0,-91
Cc1ccc(CCNS(=O)(=O)c2cc3c(cc2Cl)NC(=O)CO3)cc1,0,0,-,0,0,-,-
CC(=O)N1CCN(S(=O)(=O)c2cccc(C(=O)Nc3ccc(F)c(F)c3)c2)CC1,0,0,-,0,0,-,-
O=C(NCCS(=O)(=O)N1CCN(c2cccc(Cl)c2)CC1)c1cc(=O)c2ccccc2o1,0,0,-,39,0,-,0
C[C@H](CO)N1C[C@H](C)[C@@H](CN(C)S(=O)(=O)c2ccc(F)cc2)Oc2ccc(NC(=O)Nc3ccc(C(F)(F)F)cc3)cc2C1=O,0,0,-,0,0,-,-
COc1ccc(NC(=O)c2cccc(S(=O)(=O)NCc3ccccc3)c2)cc1S(N)(=O)=O,0,0,-,0,0,-,-
CCSc1nnc(NC(=O)CSc2sc3c(O)cc(=O)[nH]c3c2C#N)s1,0,0,-,0,0,-,-
N#C/C(=C\c1ccc(-c2cccc([N+](=O)[O-])c2)o1)C(=O)Nc1nc(-c2cccs2)cs1,0,0,-,47,0,-,0
Cc1cccc2sc(NS(=O)(=O)c3ccccc3)nc12,0,0,-,0,0,-,-
Cn1c(CNC(=O)CCNC(=O)c2cccc(F)c2)cc(=O)n(C)c1=O,0,0,-,38,0,-,0
O=C(CNC(=S)N(CCCN1CCOCC1)Cc1cccs1)NCc1ccccc1Cl,0,2.1,-,0,0,-,0
COc1ccccc1CNC(=O)C(NS(=O)(=O)c1cccc2nsnc12)C(C)C (configuration not stated),0,0,-,0,0,-,-
O=C(C[C@H]1C/C=C\C[C@H](NC(=O)OCC2c3ccccc3-c3ccccc32)C(=O)O[C@H](c2ccccc2)CNC1=O)N[C@H](CO)Cc1ccccc1,0,0,-,0,0,-,-
Cc1cc(C)cc(OCC(=O)NNC(=O)c2cc(C)[nH]n2)c1,0,2.1,0,0,0,0,-95
OC(CNCCc1ccc(Cl)cc1)COc1cc(Cl)ccc1Cl (configuration not stated),0,0,-,0,0,-,-
Cc1ccc(S(=O)(=O)NNC(=O)C(=O)NNc2ccccn2)cc1,0,3.1,0,0,0,0,0
COc1ccc(/C=C(/C(=O)c2ccc(Cl)cc2Cl)n2cncn2)cc1,0,0,0,0,0,0,-
O=S(=O)(c1ccc2ccccc2c1)n1cccn1,0,0,-,41,0,-,0
SMILES,mIAP block,hIAP act,bIAP inh,hIAP block,mIAP act,bIAP act,hIAP act conf
Cc1csc2nc(COC(=O)c3ccc(Cl)c([N+](=O)[O-])c3)cc(=O)n12,0,0,-,0,0,-,-
O=C(NC(=S)NNC(=O)c1ccccc1O)c1ccco1,-,-,0,-,-,0,-
NC1=NN=C(N2N=C(c3ccco3)CC2(O)C(F)(F)F)n2ncnc2C1 (configuration not stated),0,2.5,0,0,0,0,0
CC(=O)Nc1ccc(NC(=O)C2CC(=O)N(C(C)C)C2)cc1 (configuration not stated),0,0,-,37,0,-,0
O=C(Nc1cccc(C(F)(F)F)c1)c1cncs1,0,0,-,0,0,-,-
CN(C(=O)CSc1ncccc1C(=O)O)c1ccccc1,0,0,0,36,0,0,0
O=C(Cc1ccccc1)NNC(=S)Nc1ccc(Cl)cc1,0,2.1,0,0,0,0,0
N#C/C(=C(\O)c1ccco1)c1ccccn1,0,2.1,0,0,0,0,0
CCCCOc1ccc(NC(=O)C(=O)NCCCn2ccnc2)cc1,0,0,0,0,0,0,-
Cc1ccc(Cl)cc1NC(=O)C(=O)N/N=C/c1ccc2c(c1)OCO2,0,2.2,-,0,0,-,0
O=C(Nc1nc2ccccc2s1)c1cnccn1,0,0,0,0,0,0,-
CC(=O)C1=C(C)NC(SCC(=O)c2cc(Cl)ccc2Cl)=C(C#N)C1c1ccco1 (configuration not stated),0,0,0,0,0,0,-
COc1cccc(/C=N/Nc2nn3cnnc3c3ccccc23)c1O,0,2,0,0,0,0,0
C/C(=N\N(Cc1ccccc1)c1ccccc1)c1ccncc1,0,0,0,39,0,0,0
CC(C)CC(=O)Nc1ccc(C(=O)NNC(=S)NC(=O)C2CCCCC2)cc1,0,2.6,0,0,0,0,0
Cc1cc(/C=N/n2cnnc2)c(C)n1-c1ccc(Cl)cc1,0,0,0,0,0,0,-
O=C(Cc1cccc2ccccc12)N/N=C/c1ccc(F)cc1,0,0,0,0,0,0,-
CC(C)c1ccc(NC(=O)c2cccc(Br)c2)cc1,0,2.4,0,0,0,0,0
COc1ccc(NC(=O)Nc2cccc3c2O[C@H](CN(C)Cc2ccc(-c4ccccc4)cc2)[C@@H](C)CN([C@H](C)CO)C3=O)cc1,0,0,-,0,0,-,-
NC(=O)c1ccc(OCC(=O)N2CCNC2=O)cc1,0,0,-,0,0,-,-
N#Cc1cc(Oc2ccccc2)c(-n2nnc3ccccc32)cc1C#N,0,0,0,35,0,0,0
O=C(Nc1ccccc1Oc1ccccc1)c1cccs1,0,0,-,0,0,-,-
Cc1nn2c(C(F)(F)F)cc(-c3ccc(Cl)cc3)nc2c1C(=O)N1CCOCC1,0,2.8,0,0,0,0,0
CCc1nnc(NC(=O)c2ccc3ccccc3n2)s1,0,0,0,0,0,0,-
C=CCOc1ccc(/C=C2/C(=N)N3N=C(CC(=O)N4CCCC4)SC3=NC2=O)cc1OC,0,0,-,0,0,-,-
Cc1c(C(=O)OCC(=O)Nc2ccc(C(N)=O)cc2)cccc1[N+](=O)[O-],0,0,0,0,0,0,-
CCC(C)c1ccccc1N1CC(C(=O)N2CCN(S(=O)(=O)c3cccc([N+](=O)[O-])c3)CC2)CC1=O (configuration not stated),0,0,-,0,0,-,-
CCOC(=O)C1=C(c2ccc(OC)cc2)OC(N)=C(C#N)C1c1cccnc1 (configuration not stated),0,3,-,0,0,-,0
